Data set [1] is described as follows: Selectivity index, ratio of CC50 for human MT4 cells to EC50 for HIV1. The format is toxicity, cell-based. The note with it: read-out: Ratio CC50/EC50. The method in brief:
(§1)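 SI computed as CC50/EC50. Both values come from parallel MTT readings after 4 days at 37 °C. CC50 is from mock-infected MT-4 cells; EC50 is from MT-4 cells infected with HIV-1 IIIB at MOI 0.1, as 50% protection from cytopathogenicity.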

Data set [2] concerns Human immunodeficiency virus 1. The data set can be described thus: Antiviral activity against HIV1 infected in human MT4 cells. The format is functional, organism-based. The following applies: Human immunodeficiency virus 1, MT4.
Data set [3] in a line: Cytotoxicity against human MT4 cells. The format is cell-based. In short, it runs like this:
(§2)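 Mock-infected MT-4 cells (1 ×10^5 cells/mL, RPMI 1640 + 10% heat-inactivated FBS) cultured with various compound concentrations in parallel with the antiviral assay, 4 days at 37 °C, 5% CO2. Viability read by MTT. CC50 is the concentration cutting uninfected-cell viability by 50%.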

Data set [4] is described as follows: Cytotoxicity against human MT4 cells after 4 days by MTT assay. The format is cell-based. In short, it runs like this: as §2
In general terms: Formazan colour is commonly taken as a measure of viable cells.

The subject of data set [5] is Human immunodeficiency virus 1. The data set can be described thus: Antiviral activity against HIV1 3B infected in human MT4 cells assessed as protection against viral-induced cytopathogenicity after 4 days by MTT assay. The format is functional, organism-based. The note with it: Human immunodeficiency virus 1, 3B, MT4, 96 h. Background: Cytopathic effects are the visible damage that an infection or toxin causes in cultured cells.

The nature of data set [6]: Selectivity index, ratio of CC50 for human MT4 cells to EC50 for HIV1 3B. The format is toxicity, cell-based. The note with it: read-out: Ratio CC50/EC50. The method in brief: as §1

One may read the EC50 as the concentration that produces a half-maximal response. As a reminder, the CC50 is the concentration at which the toxic effect on the cells reaches its halfway point. The low end stands for harm at low concentration, the high end for better tolerance by the cells.

On to `Cc1cc(C)cc(Cn2c(=O)cc(N=[N+]=[N-])n(Cc3ccccc3)c2=O)c1`, for which the selectivity ratio in data set [1] worked out at 685. This compound also showed an EC50 in data set [2] of 0.067 µM. Moreover, the CC50 in data set [3] was 45.9 µM.

With `Cc1cc(C)cc(Cn2c(=O)cc(N3CCNCC3)n(Cc3ccccc3)c2=O)c1`, it took 16 µM to reach half-maximal cytotoxicity in data set [4] (CC50 at 96 h). Moreover, in data set [5], the EC50 is > 16 µM.

As to `Cc1cc(C)cc(Cn2c(=O)cc(N=[N+]=[N-])n(Cc3ccncc3)c2=O)c1`, the CC50 at 96 h in data set [4] stood at 59 µM. The half-maximal effective concentration (EC50) in data set [5] stood at 0.05 µM. The selectivity ratio in data set [6] amounted to 1160.

Turning to `Cc1cc(C)cc(Cn2c(=O)cc(N=[N+]=[N-])n(Cc3ccccn3)c2=O)c1`, the CC50 at 96 h in data set [4] was > 100 µM. In addition, the EC50 in data set [5] was determined as 0.22 µM. Besides, the selectivity ratio in data set [6] is > 457.

For `Cc1cc(C)cc(Cn2c(=O)cc(N)n(Cc3ccccc3)c2=O)c1`, the selectivity ratio in data set [1] stood at 661. The EC50 in data set [2] turned out to be 0.069 µM. For the same compound, the midpoint of cytotoxicity in data set [3], the CC50, lay at 45.6 µM.

In data set [4], `Cc1cc(C)cc(Cn2c(=O)cc(N3CCCCC3)n(Cc3ccccc3)c2=O)c1` had a CC50 at 96 h of 47 µM. In data set [5], the EC50 was > 47 µM.

In the case of `Cc1cc(C)cc(Cn2c(=O)cc(NC3CCCCC3)n(Cc3ccccc3)c2=O)c1`, the CC50 at 96 h in data set [4] is 74 µM. For the same compound, the EC50 in data set [5] was > 74 µM.

Turning to `Cc1cc(C)cc(Cn2c(=O)cc(N3CCCC3)n(Cc3ccccc3)c2=O)c1`, in data set [4], the midpoint of cytotoxicity, the CC50 at 96 h, lay at 31 µM. For the same compound, the EC50 in data set [5] is > 31 µM.

In data set [4], `Cc1cc(C)cc(Cn2c(=O)cc(N=[N+]=[N-])n(CC#N)c2=O)c1` had a CC50 at 96 h of 60 µM. Also, the EC50 in data set [5] stood at 3.5 µM.

In the case of `Cc1cc(C)cc(Cn2c(=O)cc(N)n(Cc3ccncc3)c2=O)c1`, in data set [4], the CC50 at 96 h is > 100 µM. Further, the EC50 in data set [5] was 0.03 µM. The selectivity ratio in data set [6] was > 2860.

`Cc1cc(C)cc(Cn2c(=O)cc(NC3CC3)n(Cc3ccccc3)c2=O)c1`: the CC50 at 96 h in data set [4] is > 100 µM. Moreover, the half-maximal effective concentration (EC50) in data set [5] is > 100 µM.

In the case of `Cc1cc(C)cc(Cn2c(=O)cc(N)n(Cc3ccccn3)c2=O)c1`, in data set [4], the CC50 at 96 h is > 100 µM. In data set [5], the EC50 amounted to 0.23 µM. In data set [6], the selectivity ratio was > 443.

On to `Cc1cc(C)cc(Cn2c(=O)cc(N)n(CC#N)c2=O)c1`, for which the CC50 at 96 h in data set [4] was > 100 µM. Also, in data set [5], the EC50 was > 100 µM.

For the compound `Cc1cn([C@H]2C[C@H](N=[N+]=[N-])[C@@H](CO)O2)c(=O)[nH]c1=O` [ZIDOVUDINE], the CC50 at 96 h in data set [4] is > 100 µM. The half-maximal effective concentration (EC50) in data set [5] was determined as 0.04 µM. In data set [6], the selectivity ratio is > 2770.

As for `Cc1cc(C)cc(Cn2c(=O)cc(N3CCOCC3)n(Cc3ccccc3)c2=O)c1`, the CC50 at 96 h in data set [4] is > 100 µM. Moreover, the EC50 in data set [5] is > 100 µM.

In the case of `Cc1cc(C)cc(Cn2c(=O)cc(N(C)C)n(Cc3ccccc3)c2=O)c1`, in data set [4], half-maximal cytotoxicity (CC50 at 96 h) was put at 48 µM. In data set [5], the EC50 was > 48 µM.

In the case of `CC(=O)Nc1cc(=O)n(Cc2cc(C)cc(C)c2)c(=O)n1Cc1ccccc1`, the CC50 at 96 h in data set [4] was > 100 µM. For the same compound, the EC50 in data set [5] was > 100 µM.

On to `Cc1cc(C)cc(Cn2c(=O)cc(NCc3ccccc3)n(Cc3ccccc3)c2=O)c1`, for which the CC50 at 96 h in data set [4] was > 100 µM. The EC50 in data set [5] is > 100 µM.

With `CNc1cc(=O)n(Cc2cc(C)cc(C)c2)c(=O)n1Cc1ccccc1`, the CC50 at 96 h in data set [4] is 65 µM. The EC50 in data set [5] was found to be 7 µM. Besides, the selectivity ratio in data set [6] was 9.

With `Cc1ccnc2c1NC(=O)c1cccnc1N2C1CC1` [NEVIRAPINE], the selectivity ratio in data set [1] is > 1640.

These data come from ChEMBL document CHEMBL2417418, “Synthesis and evaluation of novel 3-(3,5-dimethylbenzyl)uracil analogs as potential anti-HIV-1 agents” (Bioorg Med Chem, 2013).
